The record followed here is ChEMBL document CHEMBL1144979, “Combinatorial modification of natural products: synthesis and in vitro analysis of derivatives of thiazole peptide antibiotic GE2270 A: A-ring modifications” (Bioorg Med Chem Lett, 2003).

SMILES strings stand for the structures. Values after ≈ are worked out from the molar mass of the structure shown.

Holding throughout (format): functional
One assay relates to Enterococcus faecium. The experiment in a line: In vitro antibacterial activity against Vancomycin-susceptible Enterococcus faecium BM4147.1. The gist of the method: (§1)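 MICs by NCCLS broth dilution guidelines, modified by adding 0.02% bovine serum albumin to the growth medium; purified, resynthesized compounds tested against the expanded bacterial panel.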
The next assay concerns Enterococcus faecalis. The assay is described as follows: In vitro antibacterial activity against Vancomycin-resistant Enterococcus faecalis ATCC 51299.
Assay [1] deals with Staphylococcus aureus. The experiment in a line: In vitro antibacterial activity against methicillin sensitive Staphylococcus aureus ATCC 25923. The procedure, abridged: as §1
The test system of assay [2] is Staphylococcus aureus. The experiment in a line: In vitro antibacterial activity against methicillin resistant Staphylococcus aureus (MRSA) ATCC 33591.

In general, MIC refers to the least concentration at which growth counts as inhibited. Read a high MIC as a less susceptible organism. As to `CNC(=O)C[C@@H]1NC(=O)c2csc(n2)-c2ccc(-c3nc(C(=O)NCCCCN=C(N)N)cs3)nc2-c2csc(n2)-c2csc(n2)C(C(O)c2ccccc2)NC(=O)CNC(=O)c2nc(sc2COC)[C@H](C(C)C)NC(=O)c2nc1sc2C` (stereo partly drawn), the MIC is 8 µg/mL (≈ 6.46 µM) with Enterococcus faecium, 8 µg/mL (≈ 6.46 µM) in the assay on Enterococcus faecalis, 8 µg/mL (≈ 6.46 µM) in the assay on Staphylococcus aureus [1] and 4 µg/mL (≈ 3.23 µM) in the assay with Staphylococcus aureus [2].

On to `CNC(=O)C[C@@H]1NC(=O)c2csc(n2)-c2ccc(-c3nc(C(=O)NCC[N+]4([O-])CCOCC4)cs3)nc2-c2csc(n2)-c2csc(n2)C(C(O)c2ccccc2)NC(=O)CNC(=O)c2nc(sc2COC)[C@H](C(C)C)NC(=O)c2nc1sc2C` (stereo partly drawn), for which the MIC in the assay on Enterococcus faecium was 0.5 µg/mL (≈ 0.399 µM); with Enterococcus faecalis it was 2 µg/mL (≈ 1.6 µM); against Staphylococcus aureus [1] it was 1 µg/mL (≈ 0.798 µM); in the assay with Staphylococcus aureus [2], 1 µg/mL (≈ 0.798 µM).

On to `CNC(=O)C[C@@H]1NC(=O)c2csc(n2)-c2ccc(-c3nc(C(=O)NCCO)cs3)nc2-c2csc(n2)-c2csc(n2)C(C(O)c2ccccc2)NC(=O)CNC(=O)c2nc(sc2COC)[C@H](C(C)C)NC(=O)c2nc1sc2C` (stereo partly drawn), for which the MIC amounted to 0.03 µg/mL (≈ 0.0257 µM) in the assay with Enterococcus faecium, 0.03 µg/mL (≈ 0.0257 µM) with Enterococcus faecalis, 0.06 µg/mL (≈ 0.0514 µM) against Staphylococcus aureus [1] and 0.125 µg/mL (≈ 0.107 µM) in the assay on Staphylococcus aureus [2].

Consider `CNC(=O)C[C@@H]1NC(=O)c2csc(n2)-c2ccc(-c3nc(C(=O)NCCOCCO)cs3)nc2-c2csc(n2)-c2csc(n2)C(C(O)c2ccccc2)NC(=O)CNC(=O)c2nc(sc2COC)[C@H](C(C)C)NC(=O)c2nc1sc2C` (stereo partly drawn), for which the MIC in the assay with Enterococcus faecium amounted to 0.125 µg/mL (≈ 0.103 µM); with Enterococcus faecalis, 0.06 µg/mL (≈ 0.0495 µM); against Staphylococcus aureus [1] it was 0.25 µg/mL (≈ 0.206 µM); against Staphylococcus aureus [2], 0.06 µg/mL (≈ 0.0495 µM).

For `CNC(=O)C[C@@H]1NC(=O)c2csc(n2)-c2ccc(-c3nc(C(=O)NCC[C@H](O)C(=O)O)cs3)nc2-c2csc(n2)-c2csc(n2)C(C(O)c2ccccc2)NC(=O)CNC(=O)c2nc(sc2COC)[C@H](C(C)C)NC(=O)c2nc1sc2C` (stereo partly drawn), the MIC against Enterococcus faecium was 0.03 µg/mL (≈ 0.0245 µM); in the assay with Enterococcus faecalis, 0.25 µg/mL (≈ 0.204 µM); against Staphylococcus aureus [1], 4 µg/mL (≈ 3.26 µM); with Staphylococcus aureus [2], 2 µg/mL (≈ 1.63 µM).

In turn, `CNC(=O)C[C@@H]1NC(=O)c2csc(n2)-c2ccc(-c3nc(C(=O)N[C@@H](CO)C(=O)N4CCC[C@H]4C(N)=O)cs3)nc2-c2csc(n2)-c2csc(n2)C(C(O)c2ccccc2)NC(=O)CNC(=O)c2nc(sc2COC)[C@H](C(C)C)NC(=O)c2nc1sc2C` (stereo partly drawn) had an MIC against Staphylococcus aureus [2] of 0.25 µg/mL (≈ 0.191 µM).

Consider `CNC(=O)C[C@@H]1NC(=O)c2csc(n2)-c2ccc(-c3nc(C(=O)N[C@@H](CCC(=O)O)C(=O)NCCCCCC(=O)O)cs3)nc2-c2csc(n2)-c2csc(n2)C(C(O)c2ccccc2)NC(=O)CNC(=O)c2nc(sc2COC)[C@H](C(C)C)NC(=O)c2nc1sc2C` (stereo partly drawn), for which the MIC in the assay with Staphylococcus aureus [1] and against Staphylococcus aureus [2] was more than 32 µg/mL throughout.

`CNC(=O)C[C@@H]1NC(=O)c2csc(n2)-c2ccc(-c3nc(C(=O)NCCCC(=O)O)cs3)nc2-c2csc(n2)-c2csc(n2)C(C(O)c2ccccc2)NC(=O)CNC(=O)c2nc(sc2COC)[C@H](C(C)C)NC(=O)c2nc1sc2C` (stereo partly drawn): the MIC with Enterococcus faecium was determined as 0.015 µg/mL (≈ 0.0124 µM); in the assay with Enterococcus faecalis it was 0.03 µg/mL (≈ 0.0248 µM); against Staphylococcus aureus [1] it was 0.25 µg/mL (≈ 0.207 µM); with Staphylococcus aureus [2], 0.125 µg/mL (≈ 0.103 µM).

Consider `CNC(=O)C[C@@H]1NC(=O)c2csc(n2)-c2ccc(-c3nc(C(=O)NCCCCCC(=O)O)cs3)nc2-c2csc(n2)-c2csc(n2)C(C(O)c2ccccc2)NC(=O)CNC(=O)c2nc(sc2COC)[C@H](C(C)C)NC(=O)c2nc1sc2C` (stereo partly drawn), for which the MIC in the assay on Enterococcus faecium was found to be 0.03 µg/mL (≈ 0.0242 µM); against Enterococcus faecalis, 0.03 µg/mL (≈ 0.0242 µM); with Staphylococcus aureus [1], 0.06 µg/mL (≈ 0.0484 µM); with Staphylococcus aureus [2], 0.015 µg/mL (≈ 0.0121 µM).

In turn, `CNC(=O)C[C@@H]1NC(=O)c2csc(n2)-c2ccc(-c3nc(C(=O)N[C@@H](CCC(=O)O)C(=O)N4CCCC[C@H]4C(N)=O)cs3)nc2-c2csc(n2)-c2csc(n2)C(C(O)c2ccccc2)NC(=O)CNC(=O)c2nc(sc2COC)[C@H](C(C)C)NC(=O)c2nc1sc2C` (stereo partly drawn) came in with an MIC in the assay on Staphylococcus aureus [2] of 4 µg/mL (≈ 2.93 µM).

Regarding `CNC(=O)C[C@@H]1NC(=O)c2csc(n2)-c2ccc(-c3nc(C(=O)NCCNCCO)cs3)nc2-c2csc(n2)-c2csc(n2)C(C(O)c2ccccc2)NC(=O)CNC(=O)c2nc(sc2COC)[C@H](C(C)C)NC(=O)c2nc1sc2C` (stereo partly drawn), the MIC with Enterococcus faecium came out at 2 µg/mL (≈ 1.65 µM); against Enterococcus faecalis, 4 µg/mL (≈ 3.3 µM); against Staphylococcus aureus [1], 2 µg/mL (≈ 1.65 µM); with Staphylococcus aureus [2] it was 2 µg/mL (≈ 1.65 µM).

As for `CNC(=O)C[C@@H]1NC(=O)c2csc(n2)-c2ccc(-c3nc(C(=O)NCC(O)C(=O)O)cs3)nc2-c2csc(n2)-c2csc(n2)C(C(O)c2ccccc2)NC(=O)CNC(=O)c2nc(sc2COC)[C@H](C(C)C)NC(=O)c2nc1sc2C` (stereo partly drawn), the MIC in the assay with Enterococcus faecium was determined as 0.5 µg/mL (≈ 0.412 µM); in the assay on Enterococcus faecalis it was 1 µg/mL (≈ 0.825 µM); in the assay on Staphylococcus aureus [1], 4 µg/mL (≈ 3.3 µM); against Staphylococcus aureus [2], 4 µg/mL (≈ 3.3 µM).

As to `CNC(=O)C[C@@H]1NC(=O)c2csc(n2)-c2ccc(-c3nc(CNC(=O)NCC(O)CC(=O)O)cs3)nc2-c2csc(n2)-c2csc(n2)C(C(O)c2ccccc2)NC(=O)CNC(=O)c2nc(sc2COC)[C@H](C(C)C)NC(=O)c2nc1sc2C` (stereo partly drawn), the MIC against Enterococcus faecium is 2 µg/mL (≈ 1.59 µM); against Enterococcus faecalis, more than 16 µg/mL; against Staphylococcus aureus [1], 8 µg/mL (≈ 6.37 µM); in the assay with Staphylococcus aureus [2], 8 µg/mL (≈ 6.37 µM).

In the case of `CNC(=O)C[C@@H]1NC(=O)c2csc(n2)-c2ccc(-c3nc(C(=O)N[C@@H](CC(=O)O)C(=O)N[C@@H](CC(=O)O)C(N)=O)cs3)nc2-c2csc(n2)-c2csc(n2)C(C(O)c2ccccc2)NC(=O)CNC(=O)c2nc(sc2COC)[C@H](C(C)C)NC(=O)c2nc1sc2C` (stereo partly drawn), the MIC against Staphylococcus aureus [1] and against Staphylococcus aureus [2] was more than 32 µg/mL throughout.

With `CNC(=O)C[C@@H]1NC(=O)c2csc(n2)-c2ccc(-c3nc(C(=O)N4CC(C(=O)N[C@H](CCC(=O)O)C(=O)O)C4)cs3)nc2-c2csc(n2)-c2csc(n2)C(C(O)c2ccccc2)NC(=O)CNC(=O)c2nc(sc2COC)[C@H](C(C)C)NC(=O)c2nc1sc2C` (stereo partly drawn), the MIC with Staphylococcus aureus [1] and against Staphylococcus aureus [2] was more than 32 µg/mL each time.

In the case of `CNC(=O)C[C@@H]1NC(=O)c2csc(n2)-c2ccc(-c3nc(C(=O)NCCCN)cs3)nc2-c2csc(n2)-c2csc(n2)C(C(O)c2ccccc2)NC(=O)CNC(=O)c2nc(sc2COC)[C@H](C(C)C)NC(=O)c2nc1sc2C` (stereo partly drawn), the MIC in the assay with Enterococcus faecium was found to be 2 µg/mL (≈ 1.69 µM); against Enterococcus faecalis, 2 µg/mL (≈ 1.69 µM); in the assay with Staphylococcus aureus [1], 1 µg/mL (≈ 0.846 µM); against Staphylococcus aureus [2], 1 µg/mL (≈ 0.846 µM).

With `CNC(=O)C[C@@H]1NC(=O)c2csc(n2)-c2ccc(-c3nc(C(=O)NCCC(=O)O)cs3)nc2-c2csc(n2)-c2csc(n2)C(C(O)c2ccccc2)NC(=O)CNC(=O)c2nc(sc2COC)[C@H](C(C)C)NC(=O)c2nc1sc2C` (stereo partly drawn), the MIC turned out to be 0.06 µg/mL (≈ 0.0501 µM) against Enterococcus faecium, 0.06 µg/mL (≈ 0.0501 µM) with Enterococcus faecalis, 0.5 µg/mL (≈ 0.418 µM) in the assay with Staphylococcus aureus [1] and 0.5 µg/mL (≈ 0.418 µM) against Staphylococcus aureus [2].

`CNC(=O)C[C@@H]1NC(=O)c2csc(n2)-c2ccc(-c3nc(C(=O)NCCC[N+]4([O-])CCOCC4)cs3)nc2-c2csc(n2)-c2csc(n2)C(C(O)c2ccccc2)NC(=O)CNC(=O)c2nc(sc2COC)[C@H](C(C)C)NC(=O)c2nc1sc2C` (stereo partly drawn): the minimum inhibitory concentration (MIC) in the assay with Enterococcus faecium was 1 µg/mL (≈ 0.789 µM); in the assay on Enterococcus faecalis it was 2 µg/mL (≈ 1.58 µM); in the assay with Staphylococcus aureus [1], 2 µg/mL (≈ 1.58 µM); with Staphylococcus aureus [2], 2 µg/mL (≈ 1.58 µM).

For `CNC(=O)C[C@@H]1NC(=O)c2csc(n2)-c2ccc(-c3nc(C(=O)N4CC(C(N)=O)C4)cs3)nc2-c2csc(n2)-c2csc(n2)C(C(O)c2ccccc2)NC(=O)CNC(=O)c2nc(sc2COC)[C@H](C(C)C)NC(=O)c2nc1sc2C` (stereo partly drawn), the MIC in the assay with Staphylococcus aureus [2] is 0.06 µg/mL (≈ 0.0497 µM).

In the case of `CNC(=O)C[C@@H]1NC(=O)c2csc(n2)-c2ccc(-c3nc(C(=O)N[C@@H](CC(=O)O)C(=O)NCCCCCC(=O)O)cs3)nc2-c2csc(n2)-c2csc(n2)C(C(O)c2ccccc2)NC(=O)CNC(=O)c2nc(sc2COC)[C@H](C(C)C)NC(=O)c2nc1sc2C` (stereo partly drawn), the MIC in the assay on Staphylococcus aureus [1] and with Staphylococcus aureus [2] was more than 32 µg/mL in each case.
